Assay results: PMC11649739 (Clinical Pharmacokinetics, 2024)
Like-named read-outs stand apart in the source and are kept apart here.

Experiments:
[1] = type: in vivo, human; conditions: for AUC / concentration at 24 h / Cmax: human, plasma, oral; for Cmax: Entire Cmax
Summary of the method: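 Ensitrelvir was dosed once daily, 375 mg on day 1 then 125 mg on days 2–5, or 750/250 mg. A population PK model was fitted to 8034 plasma concentrations from 2060 healthy and SARS-CoV-2-infected participants: two-compartment, first-order absorption, with covariates tested on CL/F. Empirical Bayesian estimates from the final model were used to calculate individual exposures for SCORPIO-SR phase III participants.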

[2] = test system: SARS-CoV-2; type: in vivo, human
Summary of the method: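 Phase III SCORPIO-SR participants received ensitrelvir or placebo. Dosing was once daily for 5 days, either 375 mg on day 1 then 125 mg on days 2–5, or 750 mg then 250 mg. Day-1 C24 (also Cmax and AUC) came from empirical Bayesian post hoc estimates. For placebo these were set to 0. Exposures were split into quartiles and boxplotted against change from baseline in viral RNA on day 4. Sub-LLOQ RNA values were set to LLOQ.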

[3] = test system: SARS-CoV-2; conditions: cited from earlier work
[4] = cited from earlier work
[5] = test system: breast cancer resistance protein; conditions: drug interactions; cited from earlier work
[6] = 250 mg group: 750 mg on day 1 and 250 mg on days 2–5, Bayesian-estimated
[7] = 250 mg group: 750 mg on day 1 and 250 mg on days 2–5, day 1
[8] = 250 mg group: 750 mg on day 1 and 250 mg on days 2–5, day 5

## Cn1cnc(Cn2c(=O)[nH]/c(=N\c3cc4cn(C)nc4cc3Cl)n(Cc3cc(F)c(F)cc3F)c2=O)n1 [ensitrelvir]
[1]; [6]
  CL/F, Mean: 0.201 L/h
  CL/F, Median: 0.198 L/h
  CL/F, Minimum: 0.0963 L/h
  Vc/F, Maximum: 28.1 L
  Vc/F, Mean: 14.5 L
  Vc/F, Median: 14.1 L
  Vc/F, Minimum: 7.31 L
[1]; [7]
  AUC_d1, Maximum: 1617 µg·h/mL
  AUC_d1, Minimum: 375.0 µg·h/mL
  Cmax_d1, Maximum: 86900 ng/mL
  Cmax_d1, Mean: 48900 ng/mL
  Cmax_d1, Median: 47700 ng/mL
  Cmax_d1, Minimum: 24900 ng/mL
[1]; [8]
  AUC_d5, Maximum: 2502 µg·h/mL
  AUC_d5, Minimum: 615.4 µg·h/mL
  Cmax_d5, Maximum: 104000 ng/mL
  Cmax_d5, Mean: 56400 ng/mL
  Cmax_d5, Median: 55100 ng/mL
  Cmax_d5, Minimum: 31900 ng/mL
[1]; AUC_d1, Mean, 125 mg group: 375 mg on day 1 and 125 mg on days 2–5, day 1
  AUC: 438 µg·h/mL
[1]; AUC_d1, Mean, 250 mg group: 750 mg on day 1 and 250 mg on days 2–5, day 1
  AUC: 910 µg·h/mL
[1]; AUC_d1, Median, 125 mg group: 375 mg on day 1 and 125 mg on days 2–5, day 1
  AUC: 432 µg·h/mL
[1]; AUC_d1, Median, 250 mg group: 750 mg on day 1 and 250 mg on days 2–5, day 1
  AUC: 887 µg·h/mL
[1]; AUC_d5, Mean, 125 mg group: 375 mg on day 1 and 125 mg on days 2–5, day 5
  AUC: 578 µg·h/mL
[1]; AUC_d5, Mean, 250 mg group: 750 mg on day 1 and 250 mg on days 2–5, day 5
  AUC: 1230 µg·h/mL
[1]; AUC_d5, Median, 125 mg group: 375 mg on day 1 and 125 mg on days 2–5, day 5
  AUC: 568 µg·h/mL
[1]; AUC_d5, Median, 250 mg group: 750 mg on day 1 and 250 mg on days 2–5, day 5
  AUC: 1200 µg·h/mL
[1]; C24_d1, Maximum, 125 mg group: 375 mg on day 1 and 125 mg on days 2–5, 24 h postdose on day 1
  concentration at 24 h: 27600 ng/mL
[1]; C24_d1, Maximum, 250 mg group: 750 mg on day 1 and 250 mg on days 2–5, 24 h postdose on day 1
  concentration at 24 h: 61000 ng/mL
[1]; C24_d1, Mean, 125 mg group: 375 mg on day 1 and 125 mg on days 2–5, 24 h postdose on day 1
  concentration at 24 h: 16600 ng/mL
[1]; C24_d1, Mean, 250 mg group: 750 mg on day 1 and 250 mg on days 2–5, 24 h postdose on day 1
  concentration at 24 h: 34800 ng/mL
[1]; C24_d1, Median, 125 mg group: 375 mg on day 1 and 125 mg on days 2–5, 24 h postdose on day 1
  concentration at 24 h: 16500 ng/mL
[1]; C24_d1, Median, 250 mg group: 750 mg on day 1 and 250 mg on days 2–5, 24 h postdose on day 1
  concentration at 24 h: 34200 ng/mL
[1]; C24_d1, Minimum, 125 mg group: 375 mg on day 1 and 125 mg on days 2–5, 24 h postdose on day 1
  concentration at 24 h: 8430 ng/mL
[1]; C24_d1, Minimum, 250 mg group: 750 mg on day 1 and 250 mg on days 2–5, 24 h postdose on day 1
  concentration at 24 h: 19400 ng/mL
[1]; C24_d5, Maximum, 125 mg group: 375 mg on day 1 and 125 mg on days 2–5, 24 h postdose on day 5
  concentration at 24 h: 35200 ng/mL
[1]; C24_d5, Maximum, 250 mg group: 750 mg on day 1 and 250 mg on days 2–5, 24 h postdose on day 5
  concentration at 24 h: 80900 ng/mL
[1]; C24_d5, Mean, 125 mg group: 375 mg on day 1 and 125 mg on days 2–5, 24 h postdose on day 5
  concentration at 24 h: 19500 ng/mL
[1]; C24_d5, Mean, 250 mg group: 750 mg on day 1 and 250 mg on days 2–5, 24 h postdose on day 5
  concentration at 24 h: 41800 ng/mL
[1]; C24_d5, Median, 125 mg group: 375 mg on day 1 and 125 mg on days 2–5, 24 h postdose on day 5
  concentration at 24 h: 19200 ng/mL
[1]; C24_d5, Median, 250 mg group: 750 mg on day 1 and 250 mg on days 2–5, 24 h postdose on day 5
  concentration at 24 h: 40800 ng/mL
[1]; C24_d5, Minimum, 125 mg group: 375 mg on day 1 and 125 mg on days 2–5, 24 h postdose on day 5
  concentration at 24 h: 10500 ng/mL
[1]; C24_d5, Minimum, 250 mg group: 750 mg on day 1 and 250 mg on days 2–5, 24 h postdose on day 5
  concentration at 24 h: 24300 ng/mL
[1]; Entire AUC, Mean, 125 mg group: 375 mg on day 1 and 125 mg on days 2–5
  AUC: 2570 µg·h/mL
[1]; Entire AUC, Mean, 250 mg group: 750 mg on day 1 and 250 mg on days 2–5
  AUC: 5430 µg·h/mL
[1]; Entire AUC, Median, 125 mg group: 375 mg on day 1 and 125 mg on days 2–5
  AUC: 2530 µg·h/mL
[1]; Entire AUC, Median, 250 mg group: 750 mg on day 1 and 250 mg on days 2–5
  AUC: 5320 µg·h/mL
[1]; Mean, 250 mg group: 750 mg on day 1 and 250 mg on days 2–5
  Cmax: 56400 ng/mL
[1]; Median, 250 mg group: 750 mg on day 1 and 250 mg on days 2–5
  Cmax: 55100 ng/mL
[2]; C24 on day 1 between 8.43 and 61.0 μg/mL
  antiviral effects between the 375/125 mg and 750/250 mg doses: did not differ
[2]; day 4, within the exposure range evaluated, phase III of SCORPIO-SR
  virus RNA decrease across exposure categories (C24 on day 1 quartiles): decreased to a similar extent in all categories
[2]; ensitrelvir dosing groups, phase III of SCORPIO-SR
  change from baseline in the amount of SARS-CoV-2 viral RNA on day 4, versus placebo: lower in the ensitrelvir dosing group than in the placebo group
[3]; 125-mg group, phase III of SCORPIO-SR
  time to five COVID-19 symptoms: 167.9 h
[3]; both dose groups 375/125 mg and 750/250 mg
  clearance of SARS-CoV-2: rapid clearance of SARS-CoV-2
[4]
  effect of food intake on pharmacokinetic profiles: not substantially affected
[4]; dose groups ranging from 20 to 1000 mg
  recovered in the urine as unchanged ensitrelvir: 12.9–21.8%
[4]; fed state with a high-fat/high-calorie meal vs fasted, phase I study
  effect of fed state on Cmax: not affected
[4]; including healthy white participants
  pharmacokinetic profiles among various populations: not meaningfully different
[4]; single administration
  terminal elimination half-life (t½,z): 42.2 to 48.1 h
[4]; single oral administration, 20 to 2000 mg, fasted state
  increase of Cmax and AUC0–inf with dose: almost dose-proportional
[4]; single oral administration
  time at which maximum plasma concentration is reached: around 2.50 h
[5]
  inhibition of breast cancer resistance protein: inhibits
